This note sets out measurements from publication PMC6007853 (Biochemistry, 2018).

“Also recorded” adds a separate entry of the source. Where two headings read alike, the source gives them in different places.

The target of assay [1] is Kv1.4 (Homo sapiens, UniProt P22459). In kind it is cell-based. The settings on record: for Kv1.4 / Kv channel inhibition (in words): highest concentrations tested; for τact / τinact: voltage step from −100 mV to 0 mV, double exponential fit. Put shortly: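 Kv1.4 expressed under tetracycline induction in a CHO-K1 line and recorded by automated whole-cell voltage clamp. Voltage steps went from −100 mV to 0 mV. A double exponential was fitted to current rise and decay to obtain τact and τinact. Kd values were fitted from these, n = 9, SEM. IC50 came from the best fit of peak-current inhibition ± standard deviation of the parameter fit.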

Assay [2] concerns Gramicidin A (gA) channel. Briefly: Gramicidin A based fluorescence quench assay. The following applies: highest concentration tested. In kind it is biochemical. Put shortly:
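ANTS was loaded into large unilamellar vesicles containing gramicidin A, and Tl+ was added to the suspension. Intravesicular ANTS quenching was followed over time, with nine individual repeats per trace. The initial quench rate gave the Tl+ influx rate. gA2 is the compound concentration that doubles that rate. Where gA2 was not obtained, the highest concentration tested is given.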

Sequence of Kv1.4 (P22459 whole entry): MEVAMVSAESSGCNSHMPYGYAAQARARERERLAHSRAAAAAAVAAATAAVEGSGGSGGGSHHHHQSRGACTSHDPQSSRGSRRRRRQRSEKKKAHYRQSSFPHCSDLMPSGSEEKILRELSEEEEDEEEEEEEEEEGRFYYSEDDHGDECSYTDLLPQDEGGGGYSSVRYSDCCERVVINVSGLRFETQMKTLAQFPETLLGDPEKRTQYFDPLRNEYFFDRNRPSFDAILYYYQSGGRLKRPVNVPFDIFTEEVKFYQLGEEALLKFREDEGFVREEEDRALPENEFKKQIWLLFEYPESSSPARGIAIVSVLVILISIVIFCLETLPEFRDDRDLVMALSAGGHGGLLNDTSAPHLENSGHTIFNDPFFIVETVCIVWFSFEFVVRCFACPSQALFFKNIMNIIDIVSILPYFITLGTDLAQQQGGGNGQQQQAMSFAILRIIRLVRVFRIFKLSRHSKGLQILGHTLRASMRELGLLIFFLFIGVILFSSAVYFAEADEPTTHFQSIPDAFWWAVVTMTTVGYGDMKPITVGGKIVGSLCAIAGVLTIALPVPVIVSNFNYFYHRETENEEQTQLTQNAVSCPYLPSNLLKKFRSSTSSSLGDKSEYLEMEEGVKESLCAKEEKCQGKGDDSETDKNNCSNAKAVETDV

As for `Cc1ccc2c(CCN)c(SSc3[nH]c4cc(C)ccc4c3CCN)[nH]c2c1` [compound 7], the “Kv1.4 / Kv channel inhibition (in words)” value in assay [1] is given as “strongly inhibit”.
In general, IC50 refers to the concentration that gives 50% inhibition. As to `NCCc1c(COCc2[nH]c3cc(Br)ccc3c2CCN)[nH]c2cc(Br)ccc12` [compound 14], the “Kv1.4 / Kv channel inhibition (in words)” value in assay [1] was “strongly inhibit”. In addition, the IC50 in assay [1] (read-out: IC50 (potency against Kv1.4)) was determined as 2700 nM.
As for `NCCc1c(SSc2[nH]c3cc(Br)ccc3c2CCN)[nH]c2cc(Br)ccc12` [1a, 6-bromo-2-mercaptotryptamine dimer], the values for the τact in assay [1] (1.5 μM BrMT), in assay [1] (3 μM BrMT) and in assay [1] (6 μM BrMT) were 2.54 ± 0.02, 3.17 ± 0.03 and 4.2 ± 0.4, respectively. Further, the τinact in assay [1] (1.5 μM BrMT) is reported as 136.6 ± 0.6; in assay [1] (3 μM BrMT) it was 181 ± 2; in assay [1] (6 μM BrMT), 300 ± 20. The “Kv1.4 / Kv channel inhibition (in words)” value in assay [1] is given as “strongly inhibit”.
For `NCCc1c(SSc2[nH]c3ccc(Br)cc3c2CCN)[nH]c2ccc(Br)cc12` [compound 8], the “Kv1.4 / Kv channel inhibition (in words)” value in assay [1] is “strongly inhibit”. Moreover, the “gA assay activity / bilayer perturbation (in words)” value in assay [2] was “complete inactivity; also recorded: does not perturb bilayers”.
